Measured values published in ChEMBL document CHEMBL3608271, “New phenolic compounds from the seeds of Nigella glandulifera and their inhibitory activities against human cancer cells” (Bioorg Med Chem Lett, 2015).
pIC50: −log10 of the molar value.

Assays:
Type in all cases: functional, cell-based
[1] = Cytotoxicity against human Bel7402 cells after 72 hrs by MTT assay; settings: Bel-7402, 72 h
Outline: (§1)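 Cells seeded in 96-well plates and grown 24 h at 37 °C, 5% CO2, then exposed to test compound at five concentrations for 72 h. MTT (0.5 mg/mL in PBS) added, 4 h at 37 °C. Medium replaced with DMSO, shaken 3 min to dissolve formazan, optical density read at 544 nm. 5-Fluorouracil as positive control.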

[2] = Cytotoxicity against human HCT8 cells after 72 hrs by MTT assay; settings: HCT-8, 72 h; outline: as §1
[3] = test system: HepG2; assay: Cytotoxicity against human HepG2 cells after 72 hrs by MTT assay; settings: HepG2, 72 h; outline: as §1
[4] = test system: A549; assay: Cytotoxicity against human A549 cells after 72 hrs by MTT assay; settings: A549, 72 h; outline: as §1

With `CC(C)=CCc1c(O)cc(CO)cc1O` the pIC50 [1] was 5.11, the pIC50 [2] was 4.94 and the pIC50 [3] was 4.80. The pIC50 [4] was 4.70.
In the case of `CC1(C)C=Cc2c(O)cc(CO)cc2O1`, the pIC50 [1] was < 4.40, the pIC50 [2] was < 4.40 and the pIC50 [3] was 4.76. For the same compound, the pIC50 [4] was 4.44.
In the case of `CC1(C)C=Cc2c(cc3c(c2O)C(=O)OC3)O1`, the pIC50 [1] was < 4.40, the pIC50 [2] was 4.62 and the pIC50 [3] was 4.43. The pIC50 [4] was < 4.40.
For `O=c1[nH]cc(F)c(=O)[nH]1` [FLUOROURACIL], the pIC50 [1] was 5.00, the pIC50 [2] was 5.20 and the pIC50 [3] was 4.78. For the same compound, the pIC50 [4] was 4.85.
For `CC(C)(O)CCc1c(O)cc(CO)cc1O`, the pIC50 [1] was < 4.40, the pIC50 [2] was < 4.40 and the pIC50 [3] was 4.75. The pIC50 [4] was < 4.40.
